Reference: article PMC3048909 (Journal of medicinal chemistry, 2011)

molecular target: α4β4-nAChR (Homo sapiens, UniProt P30926+P43681); assay: 86Rb+ efflux assay of nAChR function; assay type: cell-based; settings: not given
Sequence (P43681 29-627 limits assumed): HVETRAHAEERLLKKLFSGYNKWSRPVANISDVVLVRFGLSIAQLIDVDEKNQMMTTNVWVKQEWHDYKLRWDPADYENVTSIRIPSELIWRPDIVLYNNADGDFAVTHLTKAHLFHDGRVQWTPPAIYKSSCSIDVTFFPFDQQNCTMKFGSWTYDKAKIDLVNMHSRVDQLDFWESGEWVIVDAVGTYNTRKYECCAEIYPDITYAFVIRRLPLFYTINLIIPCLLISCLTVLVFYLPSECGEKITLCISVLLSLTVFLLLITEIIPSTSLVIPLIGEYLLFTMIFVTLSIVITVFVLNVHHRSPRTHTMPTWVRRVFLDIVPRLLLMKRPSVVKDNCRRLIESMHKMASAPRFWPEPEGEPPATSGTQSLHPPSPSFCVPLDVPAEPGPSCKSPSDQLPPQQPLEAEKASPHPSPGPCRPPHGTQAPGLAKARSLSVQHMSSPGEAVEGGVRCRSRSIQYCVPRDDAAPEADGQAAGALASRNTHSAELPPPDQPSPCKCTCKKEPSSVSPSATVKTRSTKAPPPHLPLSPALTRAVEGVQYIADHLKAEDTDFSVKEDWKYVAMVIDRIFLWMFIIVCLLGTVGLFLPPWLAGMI
Sequence (P30926 22-498): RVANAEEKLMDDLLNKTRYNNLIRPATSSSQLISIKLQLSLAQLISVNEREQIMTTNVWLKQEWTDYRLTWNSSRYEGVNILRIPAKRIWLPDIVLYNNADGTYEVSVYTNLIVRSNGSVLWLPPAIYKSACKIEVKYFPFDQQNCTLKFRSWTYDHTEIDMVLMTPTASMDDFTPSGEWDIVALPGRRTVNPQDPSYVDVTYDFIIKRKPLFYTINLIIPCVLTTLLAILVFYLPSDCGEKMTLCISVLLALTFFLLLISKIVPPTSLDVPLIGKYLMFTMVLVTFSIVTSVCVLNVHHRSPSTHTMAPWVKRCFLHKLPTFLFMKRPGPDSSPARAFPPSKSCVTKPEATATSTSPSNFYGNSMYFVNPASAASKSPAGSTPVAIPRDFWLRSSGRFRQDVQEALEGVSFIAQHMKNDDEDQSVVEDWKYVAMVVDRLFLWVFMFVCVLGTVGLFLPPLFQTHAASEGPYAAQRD

Compound | IC50 [µM]
CCC[C@@H]1NC(C)(C)CO[C@H]1c1cccc(Cl)c1 [(S,S)-5h, (S,S)-2-(3'-Chlorophenyl)-5,5-dimethyl-3-propylmorpholine] | 8

tested on: nicotine-induced hypothermia; assay: not given; settings: mice, antagonism of acute nicotine; parentheses: confidence limits; cited from earlier work

Compound | AD50 Hypothermia
C[C@H]1NC(C)(C)CO[C@]1(O)c1cccc(Cl)c1 [(R,R)-4a, (R,R)-2-(3'-chlorophenyl)-3,5,5-trimethylmorpholine-2-ol] | IA (IA = AD50 > 20 mg/kg)
CC(NC(C)(C)C)C(=O)c1cccc(Cl)c1 (stereo not drawn) [compound 2, bupropion] | 9.2 (4–23) mg/kg

molecular target: α1*-nAChR (muscle-type α1β1γδ-nAChR) (Homo sapiens, UniProt P02708+P07510+P11230+Q07001); assay: 86Rb+ efflux assay of nAChR function; assay type: cell-based; settings: not given
Sequence (P02708 21-457): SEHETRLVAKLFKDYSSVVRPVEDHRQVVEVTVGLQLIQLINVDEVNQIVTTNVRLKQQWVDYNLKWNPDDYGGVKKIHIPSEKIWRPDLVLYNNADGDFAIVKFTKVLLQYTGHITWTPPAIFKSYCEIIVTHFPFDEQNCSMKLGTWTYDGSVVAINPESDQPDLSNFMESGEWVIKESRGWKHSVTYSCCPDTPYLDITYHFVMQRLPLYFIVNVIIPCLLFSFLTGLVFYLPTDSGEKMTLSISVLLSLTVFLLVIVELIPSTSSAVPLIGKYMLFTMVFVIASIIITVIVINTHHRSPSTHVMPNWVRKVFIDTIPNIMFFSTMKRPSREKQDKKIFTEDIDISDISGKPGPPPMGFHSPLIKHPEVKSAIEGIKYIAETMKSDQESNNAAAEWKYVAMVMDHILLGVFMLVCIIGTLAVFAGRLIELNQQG
Sequence (P11230 24-501): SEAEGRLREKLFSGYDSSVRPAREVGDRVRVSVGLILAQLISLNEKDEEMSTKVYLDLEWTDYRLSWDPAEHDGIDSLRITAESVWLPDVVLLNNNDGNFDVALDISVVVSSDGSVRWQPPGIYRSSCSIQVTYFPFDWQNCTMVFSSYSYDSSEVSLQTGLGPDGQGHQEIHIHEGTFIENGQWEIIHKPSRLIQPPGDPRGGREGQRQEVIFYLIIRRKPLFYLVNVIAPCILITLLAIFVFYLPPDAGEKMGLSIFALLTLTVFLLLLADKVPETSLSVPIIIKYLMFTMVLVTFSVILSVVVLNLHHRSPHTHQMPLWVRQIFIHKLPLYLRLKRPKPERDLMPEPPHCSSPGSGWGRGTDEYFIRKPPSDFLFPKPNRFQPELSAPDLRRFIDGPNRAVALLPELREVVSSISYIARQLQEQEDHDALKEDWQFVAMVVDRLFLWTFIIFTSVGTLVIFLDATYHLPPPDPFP
Sequence (P07510 23-517): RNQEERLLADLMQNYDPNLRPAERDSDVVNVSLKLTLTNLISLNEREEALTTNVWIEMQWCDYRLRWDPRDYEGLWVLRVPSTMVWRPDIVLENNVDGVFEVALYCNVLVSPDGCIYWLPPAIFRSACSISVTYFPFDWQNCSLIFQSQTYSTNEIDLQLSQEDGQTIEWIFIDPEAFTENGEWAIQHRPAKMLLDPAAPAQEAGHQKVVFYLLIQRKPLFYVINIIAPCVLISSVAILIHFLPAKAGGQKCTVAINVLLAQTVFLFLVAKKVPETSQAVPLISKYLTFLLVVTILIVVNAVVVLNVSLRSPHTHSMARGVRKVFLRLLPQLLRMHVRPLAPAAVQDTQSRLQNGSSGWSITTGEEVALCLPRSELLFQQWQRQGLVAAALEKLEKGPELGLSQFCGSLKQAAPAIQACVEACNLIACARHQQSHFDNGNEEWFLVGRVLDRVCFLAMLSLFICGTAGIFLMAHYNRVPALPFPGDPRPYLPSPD
Sequence (Q07001 22-517): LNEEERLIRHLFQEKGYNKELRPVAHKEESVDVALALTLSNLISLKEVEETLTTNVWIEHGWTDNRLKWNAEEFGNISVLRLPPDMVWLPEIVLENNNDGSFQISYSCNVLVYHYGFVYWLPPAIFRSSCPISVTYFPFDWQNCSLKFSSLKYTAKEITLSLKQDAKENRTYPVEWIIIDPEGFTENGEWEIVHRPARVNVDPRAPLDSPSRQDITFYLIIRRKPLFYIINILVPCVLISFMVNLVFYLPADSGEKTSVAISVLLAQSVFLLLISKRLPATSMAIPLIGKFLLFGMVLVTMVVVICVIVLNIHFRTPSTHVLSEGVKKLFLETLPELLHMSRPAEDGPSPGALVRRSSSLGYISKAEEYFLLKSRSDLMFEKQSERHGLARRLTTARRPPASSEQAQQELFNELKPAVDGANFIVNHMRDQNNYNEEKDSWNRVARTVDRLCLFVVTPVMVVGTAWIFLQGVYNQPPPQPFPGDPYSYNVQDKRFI

Compound | IC50 [µM]
C[C@H]1NC(C)(C)CO[C@@H]1c1cccc(Cl)c1 [(R,R)-5a, (R,R)-2-(3'-Chlorophenyl)-3,5,5-trimethylmorpholine] | 9.4
CCC[C@@H]1NC(C)(C)CO[C@H]1c1cccc(Cl)c1 [(S,S)-5h, (S,S)-2-(3'-Chlorophenyl)-5,5-dimethyl-3-propylmorpholine] | 5

tested on: nicotine-induced antinociception (tail-flick); assay: Blockade of nicotine-induced antinociception, tail-flick test; assay type: in vivo, mice; settings: Mus musculus, read-out: AD50 Tail-flick
In short: (§1)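 Male ICR mice (20–25 g) were given the test compound to block the acute effects of nicotine. Dose-response curves used at least four doses of test compound, with at least eight mice per dose group. Results are AD50 (mg/kg) with confidence limits, or % effect at the highest dose tested.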

Compound | ED50 [mg/kg]
C[C@H]1NC(C)(C)CO[C@@H]1c1cccc(Cl)c1 [(R,R)-5a, (R,R)-2-(3'-Chlorophenyl)-3,5,5-trimethylmorpholine] | 1.26
C[C@@H]1NC(C)(C)CO[C@H]1c1cccc(Cl)c1 [(S,S)-5a, (S,S)-2-(3'-Chlorophenyl)-3,5,5-trimethylmorpholine] | 0.036
CCC[C@@H]1NC(C)(C)CO[C@H]1c1cccc(Cl)c1 [(S,S)-5h, (S,S)-2-(3'-Chlorophenyl)-5,5-dimethyl-3-propylmorpholine] | 0.017

same assay, conditions: mice, antagonism of acute nicotine; parentheses: confidence limits

Compound | AD50 Tail-flick
C[C@@H]1NC(C)(C)CO[C@H]1c1cccc(Cl)c1 [(S,S)-5a, (S,S)-2-(3'-Chlorophenyl)-3,5,5-trimethylmorpholine] | 0.036 (0.012–0.1) mg/kg
CCC[C@@H]1NC(C)(C)CO[C@H]1c1cccc(Cl)c1 [(S,S)-5h, (S,S)-2-(3'-Chlorophenyl)-5,5-dimethyl-3-propylmorpholine] | 0.017 (0.002–0.15) mg/kg

same assay, conditions: relative to (S,S)-4a

Compound | More potent in the tail-flick test [times]
C[C@@H]1NC(C)(C)CO[C@H]1c1cccc(Cl)c1 [(S,S)-5a, (S,S)-2-(3'-Chlorophenyl)-3,5,5-trimethylmorpholine] | 5.5

tested on: nicotine-induced hypothermia; assay: Blockade of nicotine-induced hypothermia; assay type: in vivo, mice; settings: Mus musculus, read-out: AD50 Hypothermia
In short: as §1

Compound | ED50 [mg/kg]
C[C@H]1NC(C)(C)CO[C@@H]1c1cccc(Cl)c1 [(R,R)-5a, (R,R)-2-(3'-Chlorophenyl)-3,5,5-trimethylmorpholine] | > 20
C[C@@H]1NC(C)(C)CO[C@H]1c1cccc(Cl)c1 [(S,S)-5a, (S,S)-2-(3'-Chlorophenyl)-3,5,5-trimethylmorpholine] | > 20
CCC[C@@H]1NC(C)(C)CO[C@H]1c1cccc(Cl)c1 [(S,S)-5h, (S,S)-2-(3'-Chlorophenyl)-5,5-dimethyl-3-propylmorpholine] | > 20

same assay, conditions: mice, antagonism of acute nicotine; parentheses: confidence limits

Compound | AD50 Hypothermia
C[C@@H]1NC(C)(C)CO[C@H]1c1cccc(Cl)c1 [(S,S)-5a, (S,S)-2-(3'-Chlorophenyl)-3,5,5-trimethylmorpholine] | inactive

tested on: nicotine-induced locomotor depression; assay: not given; settings: mice, antagonism of acute nicotine; parentheses: confidence limits; cited from earlier work

Compound | AD50 Locomotion
C[C@H]1NC(C)(C)CO[C@]1(O)c1cccc(Cl)c1 [(R,R)-4a, (R,R)-2-(3'-chlorophenyl)-3,5,5-trimethylmorpholine-2-ol] | IA (IA = AD50 > 20 mg/kg)
C[C@@H]1NC(C)(C)CO[C@@]1(O)c1cccc(Cl)c1 [(S,S)-4a, (S,S)-2-(3'-chlorophenyl)-3,5,5-trimethylmorpholine-2-ol] | 0.9 (0.2–5.7) mg/kg
CC(NC(C)(C)C)C(=O)c1cccc(Cl)c1 (stereo not drawn) [compound 2, bupropion] | 4.9 (0.9–46) mg/kg

tested on: nicotine-induced locomotor depression; assay: Blockade of nicotine-induced locomotor depression; assay type: in vivo, mice; settings: Mus musculus, read-out: AD50 Locomotion
In short: as §1

Compound | ED50 [mg/kg]
C[C@H]1NC(C)(C)CO[C@@H]1c1cccc(Cl)c1 [(R,R)-5a, (R,R)-2-(3'-Chlorophenyl)-3,5,5-trimethylmorpholine] | > 20
C[C@@H]1NC(C)(C)CO[C@H]1c1cccc(Cl)c1 [(S,S)-5a, (S,S)-2-(3'-Chlorophenyl)-3,5,5-trimethylmorpholine] | > 20
CCC[C@@H]1NC(C)(C)CO[C@H]1c1cccc(Cl)c1 [(S,S)-5h, (S,S)-2-(3'-Chlorophenyl)-5,5-dimethyl-3-propylmorpholine] | 0.49

same assay, conditions: mice, antagonism of acute nicotine; parentheses: confidence limits

Compound | AD50 Locomotion
CCC[C@@H]1NC(C)(C)CO[C@H]1c1cccc(Cl)c1 [(S,S)-5h, (S,S)-2-(3'-Chlorophenyl)-5,5-dimethyl-3-propylmorpholine] | 0.49(0.3–6.6) mg/kg

tested on: nicotine-induced antinociception (tail-flick); assay: not given; settings: mice, antagonism of acute nicotine; parentheses: confidence limits; cited from earlier work

Compound | AD50 Tail-flick
C[C@H]1NC(C)(C)CO[C@]1(O)c1cccc(Cl)c1 [(R,R)-4a, (R,R)-2-(3'-chlorophenyl)-3,5,5-trimethylmorpholine-2-ol] | 2.5 (1.2–3.6) mg/kg
C[C@@H]1NC(C)(C)CO[C@@]1(O)c1cccc(Cl)c1 [(S,S)-4a, (S,S)-2-(3'-chlorophenyl)-3,5,5-trimethylmorpholine-2-ol] | 0.2 (0.06–0.7) mg/kg

tested on: nicotine-induced antinociception (hot-plate); assay: not given; settings: mice, antagonism of acute nicotine; parentheses: confidence limits; cited from earlier work

Compound | AD50 Hot-plate
C[C@H]1NC(C)(C)CO[C@]1(O)c1cccc(Cl)c1 [(R,R)-4a, (R,R)-2-(3'-chlorophenyl)-3,5,5-trimethylmorpholine-2-ol] | 10.3 (5.7–17.1) mg/kg
C[C@@H]1NC(C)(C)CO[C@@]1(O)c1cccc(Cl)c1 [(S,S)-4a, (S,S)-2-(3'-chlorophenyl)-3,5,5-trimethylmorpholine-2-ol] | 1.0 (0.2–2.2) mg/kg
CC(NC(C)(C)C)C(=O)c1cccc(Cl)c1 (stereo not drawn) [compound 2, bupropion] | 15 (6–19) mg/kg

tested on: nicotine-induced CPP; assay: not given; settings: mice, blockade of nicotine-induced CPP; cited from earlier work

Compound | AD50 CPP [mg/kg]
C[C@@H]1NC(C)(C)CO[C@@]1(O)c1cccc(Cl)c1 [(S,S)-4a, (S,S)-2-(3'-chlorophenyl)-3,5,5-trimethylmorpholine-2-ol] | 0.1
CC(NC(C)(C)C)C(=O)c1cccc(Cl)c1 (stereo not drawn) [compound 2, bupropion] | 0.35

molecular target: human NET (Homo sapiens, UniProt P23975); assay: [3H]NE uptake inhibition, HEK-293 cells expressing human NET; assay type: cell-based; settings: not given

Compound | IC50 [µM]
CCC[C@@H]1NC(C)(C)CO[C@H]1c1cccc(Cl)c1 [(S,S)-5h, (S,S)-2-(3'-Chlorophenyl)-5,5-dimethyl-3-propylmorpholine] | 0.009 ± 0.002

molecular target: α3β4*-nAChR (Homo sapiens, UniProt P30926+P32297); assay: 86Rb+ efflux assay of nAChR function; assay type: cell-based; settings: not given
Sequence (P32297 32-505): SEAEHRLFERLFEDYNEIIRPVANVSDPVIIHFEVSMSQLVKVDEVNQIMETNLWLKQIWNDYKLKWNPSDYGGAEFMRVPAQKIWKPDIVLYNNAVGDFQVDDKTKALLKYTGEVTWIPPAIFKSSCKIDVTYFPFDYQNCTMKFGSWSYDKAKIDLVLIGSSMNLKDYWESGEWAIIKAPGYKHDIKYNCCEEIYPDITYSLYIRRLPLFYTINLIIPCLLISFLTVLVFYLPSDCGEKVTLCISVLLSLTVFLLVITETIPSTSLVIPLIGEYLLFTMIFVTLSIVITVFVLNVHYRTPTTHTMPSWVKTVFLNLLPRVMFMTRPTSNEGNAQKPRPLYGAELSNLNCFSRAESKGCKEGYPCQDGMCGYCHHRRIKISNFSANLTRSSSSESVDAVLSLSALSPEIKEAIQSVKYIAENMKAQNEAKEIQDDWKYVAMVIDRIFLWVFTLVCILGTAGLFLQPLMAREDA
Sequence (P30926 22-498): as the sequence (P30926 22-498) above

Compound | IC50 [µM]
CCC[C@@H]1NC(C)(C)CO[C@H]1c1cccc(Cl)c1 [(S,S)-5h, (S,S)-2-(3'-Chlorophenyl)-5,5-dimethyl-3-propylmorpholine] | 3.1

molecular target: T1, human DAT (Homo sapiens, UniProt Q01959); assay: [3H]DA uptake inhibition, HEK-293 cells expressing human DAT; assay type: cell-based; settings: not given
T1 sequence (Q01959 whole entry): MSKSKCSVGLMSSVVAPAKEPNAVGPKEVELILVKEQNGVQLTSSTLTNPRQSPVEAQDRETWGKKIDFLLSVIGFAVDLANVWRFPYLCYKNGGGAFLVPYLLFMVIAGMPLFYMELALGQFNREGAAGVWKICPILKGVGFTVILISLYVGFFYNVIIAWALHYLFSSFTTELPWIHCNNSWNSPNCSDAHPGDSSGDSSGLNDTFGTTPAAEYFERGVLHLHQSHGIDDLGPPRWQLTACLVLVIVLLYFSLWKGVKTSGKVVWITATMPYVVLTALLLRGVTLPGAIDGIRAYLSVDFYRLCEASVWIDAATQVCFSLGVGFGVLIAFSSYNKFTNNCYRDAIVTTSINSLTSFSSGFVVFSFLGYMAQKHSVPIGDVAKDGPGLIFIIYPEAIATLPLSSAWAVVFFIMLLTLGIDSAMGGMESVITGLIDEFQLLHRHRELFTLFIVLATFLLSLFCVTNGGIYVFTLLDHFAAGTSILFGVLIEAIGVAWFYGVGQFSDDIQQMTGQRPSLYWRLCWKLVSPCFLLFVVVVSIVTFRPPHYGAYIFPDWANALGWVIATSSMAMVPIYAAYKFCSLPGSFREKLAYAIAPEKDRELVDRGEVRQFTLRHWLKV

Compound | IC50 [µM]
CCC[C@@H]1NC(C)(C)CO[C@H]1c1cccc(Cl)c1 [(S,S)-5h, (S,S)-2-(3'-Chlorophenyl)-5,5-dimethyl-3-propylmorpholine] | 0.006 ± 0.001

tested on: nicotine-induced antinociception (hot-plate); assay: Blockade of nicotine-induced antinociception, hot-plate test; assay type: in vivo, mice; settings: Mus musculus, read-out: AD50 Hot-plate
In short: as §1

Compound | ED50 [mg/kg]
C[C@H]1NC(C)(C)CO[C@@H]1c1cccc(Cl)c1 [(R,R)-5a, (R,R)-2-(3'-Chlorophenyl)-3,5,5-trimethylmorpholine] | 3.9
C[C@@H]1NC(C)(C)CO[C@H]1c1cccc(Cl)c1 [(S,S)-5a, (S,S)-2-(3'-Chlorophenyl)-3,5,5-trimethylmorpholine] | > 20
CCC[C@@H]1NC(C)(C)CO[C@H]1c1cccc(Cl)c1 [(S,S)-5h, (S,S)-2-(3'-Chlorophenyl)-5,5-dimethyl-3-propylmorpholine] | > 20

same assay, conditions: mice, antagonism of acute nicotine; parentheses: confidence limits

Compound | AD50 Hot-plate
C[C@@H]1NC(C)(C)CO[C@H]1c1cccc(Cl)c1 [(S,S)-5a, (S,S)-2-(3'-Chlorophenyl)-3,5,5-trimethylmorpholine] | inactive

molecular target: T1, human DAT; assay: not given; settings: HEK-293 cells, mean ± standard error; cited from earlier work

Compound | Monoamine Uptake Inhibition IC50 [3H]DA
C[C@H]1NC(C)(C)CO[C@]1(O)c1cccc(Cl)c1 [(R,R)-4a, (R,R)-2-(3'-chlorophenyl)-3,5,5-trimethylmorpholine-2-ol] | inactive

molecular target: α4β2-nAChR (Homo sapiens, UniProt P17787+P43681); assay: 86Rb+ efflux assay of nAChR function; assay type: cell-based; settings: not given
Sequence (P43681 29-627 limits assumed): as the sequence (P43681 29-627 limits assumed) above
Sequence (P17787 26-502): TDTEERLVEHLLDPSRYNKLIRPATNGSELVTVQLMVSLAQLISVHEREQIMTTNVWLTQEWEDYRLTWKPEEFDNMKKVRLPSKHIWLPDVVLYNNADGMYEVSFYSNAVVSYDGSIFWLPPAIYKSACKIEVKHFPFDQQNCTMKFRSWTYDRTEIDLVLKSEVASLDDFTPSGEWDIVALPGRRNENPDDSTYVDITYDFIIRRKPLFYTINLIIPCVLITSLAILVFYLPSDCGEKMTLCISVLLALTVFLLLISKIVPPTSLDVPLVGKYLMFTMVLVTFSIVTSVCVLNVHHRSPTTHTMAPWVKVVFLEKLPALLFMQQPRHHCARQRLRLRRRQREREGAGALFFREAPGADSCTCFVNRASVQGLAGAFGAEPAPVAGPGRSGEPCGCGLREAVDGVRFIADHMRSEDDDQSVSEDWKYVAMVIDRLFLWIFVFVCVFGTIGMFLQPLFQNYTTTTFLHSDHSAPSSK

Compound | IC50 [µM]
CCC[C@@H]1NC(C)(C)CO[C@H]1c1cccc(Cl)c1 [(S,S)-5h, (S,S)-2-(3'-Chlorophenyl)-5,5-dimethyl-3-propylmorpholine] | 9.5

same assay, conditions: relative to (R,R)-4a

Compound | Potency as functional antagonist of α4β2-nAChR, higher than
C[C@@H]1NC(C)(C)CO[C@@]1(O)c1cccc(Cl)c1 [(S,S)-4a, (S,S)-2-(3'-chlorophenyl)-3,5,5-trimethylmorpholine-2-ol] | ~ 10 fold
